From ChEMBL document CHEMBL3580589, “Discovery of Quinazoline-Based Fluorescent Probes to α1-Adrenergic Receptors” (ACS Med Chem Lett, 2015) come the findings set out here.

SMILES strings stand for the structures. Calls of active or inactive are those of the source. The rule behind the calls is not given here.

Data set [1] has as its target T1, Alpha-1D adrenergic receptor (Homo sapiens, UniProt P25100).
T1 sequence (P25100 whole entry): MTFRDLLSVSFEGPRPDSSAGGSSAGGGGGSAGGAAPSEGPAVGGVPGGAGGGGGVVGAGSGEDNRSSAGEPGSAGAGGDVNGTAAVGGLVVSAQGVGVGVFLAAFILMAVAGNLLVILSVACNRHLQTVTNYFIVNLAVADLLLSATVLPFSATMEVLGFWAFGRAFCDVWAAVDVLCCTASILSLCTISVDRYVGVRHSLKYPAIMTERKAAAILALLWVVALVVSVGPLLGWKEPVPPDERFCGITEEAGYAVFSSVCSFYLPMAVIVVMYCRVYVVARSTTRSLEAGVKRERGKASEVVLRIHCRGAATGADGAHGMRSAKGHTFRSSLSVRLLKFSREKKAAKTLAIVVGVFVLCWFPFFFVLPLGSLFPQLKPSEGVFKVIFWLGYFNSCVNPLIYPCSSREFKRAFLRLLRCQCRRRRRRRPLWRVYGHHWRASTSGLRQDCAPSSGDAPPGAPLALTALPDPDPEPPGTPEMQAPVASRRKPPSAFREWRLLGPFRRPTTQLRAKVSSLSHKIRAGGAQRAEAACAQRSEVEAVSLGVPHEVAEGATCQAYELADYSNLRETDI
Description: Displacement of [3H]-Prazosin from human alpha-1D adrenergic receptor transfected in CHO cell membranes after 2 hrs by microplate scintillation counting analysis. Summed up: (§1)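 Radioligand competition binding used [3H]prazosin on membranes from CHO cells transfected with human cloned α1A-, α1B- or α1D-adrenoceptors.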
Background: Loss of bound radioactivity is the signal in a displacement assay; it reports binding, not function.

The target in data set [2] is T2, Alpha-1D adrenergic receptor (Homo sapiens) (UniProt P25100).
T2 sequence (whole entry): T1 sequence (P25100 whole entry)
The experiment in a line: Binding affinity to alpha-1D adrenergic receptor (unknown origin) transfected in HEK293A cells at 15 nM measured 5 mins post wash out by DiD dye-based confocal microscopic analysis in presence of alpha1 adrenergic receptor antagonist tamsulosin. Type of data set: cell-based. To be noted: HEK293-A. The method, boiled down:
(§2)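 α1A-AR- or α1D-AR-transfected HEK293A cells were incubated with the probe at 15 nM, DiD and tamsulosin at 300 nM as competitor for 5 min at 37 °C. Cells were washed immediately and imaged by confocal microscopy at identical exposure.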

Data set [3] has as its target T3, Alpha-1B adrenergic receptor (Homo sapiens, UniProt P35368).
T3 sequence (P35368 whole entry): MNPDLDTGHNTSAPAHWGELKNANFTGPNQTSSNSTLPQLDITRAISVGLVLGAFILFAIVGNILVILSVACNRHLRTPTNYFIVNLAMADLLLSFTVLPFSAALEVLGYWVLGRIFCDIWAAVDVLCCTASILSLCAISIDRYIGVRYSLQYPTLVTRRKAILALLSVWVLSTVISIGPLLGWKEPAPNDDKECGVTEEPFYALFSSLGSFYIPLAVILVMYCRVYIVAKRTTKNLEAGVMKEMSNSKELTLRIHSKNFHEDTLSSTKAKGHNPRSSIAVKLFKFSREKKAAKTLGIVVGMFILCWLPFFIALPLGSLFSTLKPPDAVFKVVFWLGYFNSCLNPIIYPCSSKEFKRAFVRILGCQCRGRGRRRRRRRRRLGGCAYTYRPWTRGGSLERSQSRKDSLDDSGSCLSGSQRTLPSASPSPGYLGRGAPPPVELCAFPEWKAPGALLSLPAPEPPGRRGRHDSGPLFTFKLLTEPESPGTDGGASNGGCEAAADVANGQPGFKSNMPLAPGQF
Description: Displacement of [3H]-Prazosin from human alpha-1B adrenergic receptor transfected in CHO cell membranes after 2 hrs by microplate scintillation counting analysis. The method, boiled down:
as §1

A short description of data set [4]: Drug uptake in HEK293A cells at 15 nM measured 5 mins post wash out by DiD dye-based confocal microscopic analysis. In kind it is ADME, cell-based. To be noted: human, hek293-a, 0.015 µM. Summed up:
(§3)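 HEK293A cells stably transfected with α1A-AR or α1D-AR, or untransfected HEK293A cells, were incubated with the probe at 15 nM plus the membrane dye DiD for 5 min at 37 °C. Cells were washed immediately and imaged by confocal fluorescence microscopy at identical exposure times.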

The target of data set [5] is T2, Alpha-1D adrenergic receptor (Homo sapiens). The experiment in a line: Binding affinity to alpha-1D adrenergic receptor (unknown origin) transfected in HEK293A cells at 15 nM measured 5 mins post wash out by DiD dye-based confocal microscopic analysis. In kind it is cell-based. As to conditions: HEK293-A. The method, boiled down: as §3
The nature of data set [6]: Cytotoxicity against HEK293A cells transfected with alpha-1D adrenergic receptor assessed as cell viability by sulforhodamine B assay. In kind it is cell-based. To be noted: Homo sapiens, HEK293-A. The method, boiled down: (§4)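 Standard sulforhodamine B colorimetric assay in HEK293A cells stably transfected with α1A-AR or α1D-AR.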
On the technique in general: Sulforhodamine B stains cellular protein and so reports cell mass.

The target in data set [7] is T4, Alpha-1A adrenergic receptor (Homo sapiens) (UniProt P35348).
T4 sequence (whole entry): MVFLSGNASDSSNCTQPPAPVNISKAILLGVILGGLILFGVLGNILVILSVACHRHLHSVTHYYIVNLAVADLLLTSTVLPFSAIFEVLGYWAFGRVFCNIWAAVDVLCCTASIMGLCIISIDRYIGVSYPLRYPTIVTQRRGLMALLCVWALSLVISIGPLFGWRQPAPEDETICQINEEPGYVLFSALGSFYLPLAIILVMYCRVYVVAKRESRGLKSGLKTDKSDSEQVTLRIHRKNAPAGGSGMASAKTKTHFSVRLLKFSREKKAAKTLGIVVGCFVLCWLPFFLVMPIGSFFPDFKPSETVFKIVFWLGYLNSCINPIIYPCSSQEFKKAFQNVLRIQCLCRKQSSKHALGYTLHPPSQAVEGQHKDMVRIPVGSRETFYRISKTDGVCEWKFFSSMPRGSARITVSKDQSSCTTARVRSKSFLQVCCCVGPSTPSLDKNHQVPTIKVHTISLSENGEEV
Description: Binding affinity to alpha-1A adrenergic receptor (unknown origin) transfected in HEK293A cells at 15 nM measured 5 mins post wash out by DiD dye-based confocal microscopic analysis. To be noted: HEK293-A. In kind it is cell-based. The method, boiled down:
as §3

Data set [8] in a line: Cytotoxicity against HEK293A cells transfected with alpha-1A adrenergic receptor assessed as cell viability by sulforhodamine B assay. Type of data set: cell-based. As to conditions: Homo sapiens, HEK293-A. Summed up: as §4
Data set [9] deals with T5, Alpha-1A adrenergic receptor (Homo sapiens, UniProt P35348).
T5 sequence (P35348 whole entry): T4 sequence (whole entry)
Description: Displacement of [3H]-Prazosin from human alpha-1A adrenergic receptor transfected in CHO cell membranes after 2 hrs by microplate scintillation counting analysis. Summed up:
as §1

The target of data set [10] is T4, Alpha-1A adrenergic receptor (Homo sapiens). Description: Binding affinity to alpha-1A adrenergic receptor (unknown origin) transfected in HEK293A cells at 15 nM measured 5 mins post wash out by DiD dye-based confocal microscopic analysis in presence of alpha1 adrenergic receptor antagonist tamsulosin. In kind it is cell-based. To be noted: HEK293-A. Summed up:
as §2

The target of data set [11] is T2, Alpha-1D adrenergic receptor (Homo sapiens). The experiment in a line: Binding affinity to alpha-1D adrenergic receptor (unknown origin) transfected in HEK293A cells at 10 nM after 5 mins by DiD dye-based confocal microscopic analysis. Type of data set: cell-based. As to conditions: HEK293-A. The method, boiled down:
(§5)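 α1A-AR- or α1D-AR-transfected HEK293A cells, or untransfected HEK293A cells as the receptor-free control, were incubated with the probe plus DiD (red, colocalization) for 5 min at 37 °C. Probe signal was compared with the DiD-stained surface for subcellular localization by fluorescence microscopy.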

Data set [12] shares this target. Description: Binding affinity to alpha-1D adrenergic receptor (unknown origin) transfected in HEK293 cells at 20 nM after 20 mins by flow cytometric analysis. Type of data set: cell-based. Background: Flow cytometry measures light scatter and fluorescence of single cells or particles in a stream.
Data set [13] is described as follows: Drug uptake in HEK293A cells at 10 nM after 5 mins by DiD dye-based confocal microscopic analysis. In kind it is ADME, cell-based. As to conditions: human, hek293-a, 0.01 µM. The method, boiled down: as §5
The target in data set [14] is T2, Alpha-1D adrenergic receptor (Homo sapiens). Description: Binding affinity to alpha-1D adrenergic receptor (unknown origin) transfected in HEK293A cells at 10 nM after 5 mins by DiD dye-based confocal microscopic analysis in presence of alpha1 adrenergic receptor antagonist tamsulosin. As to conditions: HEK293-A. In kind it is cell-based. Summed up:
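Transfected HEK293A cells expressing α1A-AR or α1D-AR were incubated with the probe, DiD and tamsulosin as competing α1-AR antagonist for 5 min at 37 °C. Fluorescence labelling was imaged by confocal microscopy.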

Data set [15] is described as follows: Drug uptake in plasma membrane of HEK293A cells transfected with alpha-1A adrenergic receptor at 50 nM measured 5 mins post wash out by DiD dye-based confocal microscopic analysis. In kind it is ADME. To be noted: human, hek293-a, 0.05 µM. The method, boiled down:
as §5

The nature of data set [16]: Drug uptake in plasma membrane of HEK293A cells transfected with alpha-1D adrenergic receptor at 50 nM measured 5 mins post wash out by DiD dye-based confocal microscopic analysis. In kind it is ADME, cell membranes. To be noted: human, hek293-a, 0.05 µM. The method, boiled down: as §5
Data set [17] in a line: Drug uptake in cytoplasm of HEK293A cells transfected with alpha-1D adrenergic receptor at 50 nM measured 5 mins post wash out by DiD dye-based confocal microscopic analysis. Type of data set: ADME, cell-based. As to conditions: human, hek293-a, 0.05 µM. The method, boiled down:
as §5

For `COc1cc2nc(N3CCN(C(=O)c4cn(-c5cc6ccc(O)cc6oc5=O)nn4)CC3)nc(N)c2cc1OC`, the IC50 in data set [1] was below 5 nM; in [3], below 5 nM; in data set [6], 85000 nM; in data set [8], above 100000 nM; in [9], 2.5 nM. Moreover, the outcome in [2] and in data set [10] was inactive. The Drug uptake entry in data set [4] is given as “Active”. In addition, the result in [5] and in data set [7] was Active. The Ki in [9] worked out at 1.3 nM.
For the compound `CCN(CC)c1ccc2cc(-n3cc(C(=O)N4CCN(c5nc(N)c6cc(OC)c(OC)cc6n5)CC4)nn3)c(=O)oc2c1`, the IC50 in data set [1] amounted to 2.2 nM; in data set [3] it was 1.2 nM; in [6], 32000 nM; in data set [8], 12000 nM; in [9] it was 0.6 nM. For the same compound, the Ki in data set [1] is 0.4 nM; in data set [3], 0.1 nM; in data set [9], 0.3 nM. For the same compound, the result in data set [11] and in [12] was Active. The Drug uptake result in [13] is reported as “Active”. The outcome in data set [14] was inactive.
In the case of `COc1cc2nc(N3CCN(C(=O)c4cc5ccc(O)cc5oc4=O)CC3)nc(N)c2cc1OC`, the IC50 in data set [1] was below 5 nM; in data set [3], below 5 nM; in data set [6], above 100000 nM; in [8], above 100000 nM; in [9], 3.9 nM. The Drug uptake result in data set [15], in data set [4], in [16] and in [17] was “Active” each time. Moreover, the result in data set [2] and in [10] was inactive. For the same compound, the outcome in data set [5] and in [7] was Active. The compound also returned a Ki in data set [9] of 2.1 nM.

What is called IC50 is the midpoint of a concentration-inhibition curve. By Ki is commonly meant a dissociation constant, usually derived from enzyme kinetics or from competition with a known ligand. Low readings indicate higher affinity, high ones lower affinity.
